Experimental data taken from ChEMBL document CHEMBL1139179, “5-Alkynyl-2'-deoxyuridines: chromatography-free synthesis and cytotoxicity evaluation against human breast cancer cells” (Bioorg Med Chem, 2007).

Legend:
MDA-MB-231 = test: Cytotoxicity against human MDA-MB-231 cells after 72 hrs; assay type: functional, cell-based; details: MDA-MB-231, 72 h
Summary of the method: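 MDA-MB-231 cells (100 μL at 5000 cells/mL) grown 72 h at 37 °C, 5% CO2, then given graded concentrations (six replicates) for a further 72 h. Glutardialdehyde fixation, 0.02 M crystal violet staining, 70% ethanol elution, absorbance at 590 nm. A day-0 biomass plate was subtracted and the control taken as 100%. IC50 is 50% proliferation inhibition, mean of at least two independent runs.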

MCF7 [1] = test: Cytotoxicity against human MCF7 cells after 96 hrs; details: MCF7, 96 h
MCF7 [2] = test: Cytotoxicity against human MCF7 cells after 72 hrs; assay type: functional, cell-based; details: MCF7, 72 h

Row | SMILES | IC50 (MDA-MB-231) | IC50 (MCF7 [1]) | IC50 (MCF7 [2])
1 | C#Cc1cn([C@H]2C[C@H](O)[C@@H](CO)O2)c(=O)[nH]c1=O | 4.4 µM | 0.4 µM | 
2 | C[Si](C)(C)C#Cc1cn([C@H]2C[C@H](O)[C@@H](CO)O2)c(=O)[nH]c1=O | 4.2 µM | 1.6 µM | 
3 | O=c1[nH]c(=O)n([C@H]2C[C@H](O)[C@@H](CO)O2)cc1C#CC1CC1 | > 50 µM | > 50 µM | 
4 | Cc1ccc(C#Cc2cn([C@H]3C[C@H](O)[C@@H](CO)O3)c(=O)[nH]c2=O)cc1 | > 50 µM |  | 0.9 µM
5 | CCCCCc1ccc(C#Cc2cn([C@H]3C[C@H](O)[C@@H](CO)O3)c(=O)[nH]c2=O)cc1 | 29.2 µM | 37 µM | 
6 | CCCC#Cc1cn([C@H]2C[C@H](O)[C@@H](CO)O2)c(=O)[nH]c1=O | > 50 µM | > 50 µM | 
7 | O=c1[nH]c(=O)n([C@H]2C[C@H](O)[C@@H](CO)O2)cc1C#CC1(O)CCCCC1 | > 50 µM | > 50 µM | 
8 | CC(C)(C)c1ccc(C#Cc2cn([C@H]3C[C@H](O)[C@@H](CO)O3)c(=O)[nH]c2=O)cc1 | > 50 µM | 9.5 µM | 
9 | O=c1[nH]cc(F)c(=O)[nH]1 [FLUOROURACIL] | 9.6 µM |  | 4.8 µM
